In ChEMBL document CHEMBL1155270, “Modifications at the C-terminus to improve pyrrole-imidazole polyamide activity in cell culture” (J Med Chem, 2009):
The source made the active and inactive calls. The rule behind the calls is not given here.

Assays:
U-251 [1] = experiment: Inhibition of desferrioxamine-induced VEGF mRNA expression in human U251 cells at 0.02 to 0.2 uM by quantitative RT-PCR analysis; type: functional, cell-based
Outline: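 In U251 cells, induced VEGF mRNA was quantified by real-time RT-PCR after polyamide at 1, 0.2 and 0.02 μM, with DMSO ≤0.1%. Values were normalized to untreated induced cells; uninduced and DMSO-vehicle controls were run alongside.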

LNCaP [2] = experiment: Inhibition of desferrioxamine-induced VEGF mRNA expression in human LNCAP cells at 1 to 2 uM by quantitative RT-PCR analysis; type: functional, cell-based
Nucleic Acid [3] = experiment: Binding affinity to 14mer DNA assessed as change in melting temperature by spectrophotometry; type: nucleic-acid assay
Outline: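 Thermal melting of 14-mer oligonucleotide duplexes (HRE or ARE sequence) with and without polyamide, read by UV spectrophotometry in 1 cm quartz cuvettes with a thermostatted holder. Buffer was 10 mM sodium cacodylate, 10 mM KCl, 10 mM MgCl2, 5 mM CaCl2, pH 7.0. ΔTm is taken relative to the free duplex.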

LNCaP [4] = experiment: Cytotoxicity against human LNCAP cells after 48 hrs by WST1 assay; type: functional, cell-based
Outline: (§1)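 LNCaP cells were seeded at 10-15 × 10^2 per well and allowed to settle 48 h before polyamide was added as 2× media solutions (DMSO <0.1%). After 48 h exposure, media was replaced and cells recovered 24 h. WST-1 was added for 30 min and A450 read. Wells were corrected for media-only background and normalized to untreated controls.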

LNCaP [5] = experiment: Cytotoxicity against human LNCAP cells at 0.02 to 50 uM after 48 hrs by WST1 assay; type: functional, cell-based; outline: as §1
U-251 [6] = experiment: Cytotoxicity against human U251 cells at 0.002 to 10 uM after 48 hrs by WST1 assay; type: functional, cell-based
Outline: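 U251 cells were plated at 10-15 × 10^2 per well. After 24 h, polyamide was added in 2× media, with a 10–0.002 μM range for the core-less oxime controls. Cells were treated 48 h, then given fresh media for 24 h recovery. WST-1 was read at 450 nm after 30 min, with background correction and normalization to untreated wells.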

U-251 [7] = experiment: Cytotoxicity against human U251 cells after 48 hrs by WST1 assay; details: U-251, 48 h
LNCaP [8] = experiment: Inhibition of dihydrotestosterone-induced prostate specific antigen expression in human LNCAP cells at 5 uM by quantitative RT-PCR analysis; type: functional
Outline: (§2)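 LNCaP cells were induced with 1 nM DHT and PSA mRNA measured by quantitative real-time RT-PCR. Oxime-linked polyamides were given at 5, 1 and 0.1 μM, and unconjugated controls at 5 μM, with DMSO ≤0.1%. Expression was normalized to untreated DHT-induced cells; uninduced and DMSO controls were included.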

LNCaP [9] = experiment: Cytotoxicity against human LNCAP cells at 5 uM after 48 hrs by WST1 assay; type: functional, cell-based
Nucleic Acid [10] = experiment: Binding affinity to 5'-TTGCAGAACAGCAA-3' sequence of DNA assessed as change in melting temperature by spectrophotometry; type: nucleic-acid assay
LNCaP [11] = experiment: Cytotoxicity against human LNCAP cells assessed as cell viability at 0.01 to 30 uM after 48 hrs by WST1 assay; type: functional; outline: as §1
LNCaP [12] = experiment: Inhibition of dihydrotestosterone-induced prostate specific antigen expression in human LNCAP cells at 1 uM by quantitative RT-PCR analysis; type: functional, cell-based; outline: as §2
LNCaP [13] = experiment: Inhibition of dihydrotestosterone-induced prostate specific antigen expression in human LNCAP cells by quantitative RT-PCR analysis; type: functional, cell-based
Outline: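 For gene-regulation IC50, DHT (1 nM)-induced LNCaP cells were dosed across 30–0.1 μM or 10–0.03 μM. PSA mRNA was quantified by real-time RT-PCR and normalized to induced untreated cells. Isotherms from three independent experiments were fitted with a modified Hill equation.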

LNCaP [14] = experiment: Selectivity ratio of IC50 for human LNCAP cells to IC50 for inhibition of dihydrotestosterone-induced prostate specific antigen expression in human LNCAP cells; type: functional
Outline: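 Ratio of WST-1 growth-inhibition IC50 (48 h exposure, 24 h recovery, LNCaP) to PSA gene-regulation IC50. The gene-regulation IC50 came from Hill-fitted RT-PCR isotherms in 1 nM DHT-induced LNCaP cells, three independent experiments.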

| SMILES | ΔTm (Nucleic Acid [10]) [°C] | IC50 (LNCaP [4]) [µM] | Activity (LNCaP [5]) | Activity (U-251 [6]) | IC50 (U-251 [7]) [µM] | other results |
| --- | --- | --- | --- | --- | --- | --- |
| Cn1cc(NC(=O)c2cc(NC(=O)c3cc(NC(=O)c4nc(NC(=O)[C@H](N)CCNC(=O)c5nc(NC(=O)c6cc(NC(=O)c7nc(NC(=O)c8nccn8C)cn7C)cn6C)cn5C)cn4C)cn3C)cn2C)cc1C(=O)NCCCO/N=C\c1ccc(F)cc1 |  |  |  |  |  | inhibition (U-251 [1]): Active; inhibition (LNCaP [2]): Active; ΔTm (Nucleic Acid [3]): 0.8 °C |
| CC(=O)NCCCO/N=C\c1cccc(C(=O)O)c1 |  | > 50 | inactive | inactive | > 10 |  |
| NCCCO/N=C\c1cccc(C(=O)O)c1 |  | > 50 | inactive | inactive | > 10 |  |
| CC(=O)NCCCO/N=C\c1ccc(F)cc1 |  | > 50 | inactive | inactive | > 10 |  |
| Cn1cc(NC(=O)c2cc(NC(=O)c3cc(NC(=O)c4nc(NC(=O)[C@H](N)CCNC(=O)c5cc(NC(=O)c6cc(NC(=O)c7cc(NC(=O)c8nccn8C)cn7C)cn6C)cn5C)cn4C)cn3C)cn2C)cc1C(=O)NCCCON | 11.2 |  |  |  |  | inhibition at 5 µM (LNCaP [8]): 50% |
| Cn1cc(NC(=O)c2cc(NC(=O)c3cc(NC(=O)c4nc(NC(=O)[C@H](N)CCNC(=O)c5nc(NC(=O)c6cc(NC(=O)c7nc(NC(=O)c8nccn8C)cn7C)cn6C)cn5C)cn4C)cn3C)cn2C)cc1C(=O)NCCCO/N=C\c1cccc(F)c1 |  |  |  |  |  | inhibition (U-251 [1]): Active; inhibition (LNCaP [2]): Active; ΔTm (Nucleic Acid [3]): 0.9 °C |
| Cn1cc(NC(=O)c2cc(NC(=O)c3nc(NC(=O)c4cc(NC(=O)[C@H](N)CCNC(=O)c5nc(NC(=O)c6cc(NC(=O)c7cc(NC(=O)c8nccn8C)cn7C)cn6C)cn5C)cn4C)cn3C)cn2C)cc1C(=O)NCCCON |  |  |  |  |  | inhibition at 5 µM (LNCaP [8]): 10%; ΔTm (Nucleic Acid [3]): 2 °C |
| NCCCO/N=C\c1ccc(F)cc1 |  | > 50 | inactive | inactive | > 10 |  |

Second part, led by results:

| ΔTm (Nucleic Acid [10]) [°C] | SMILES | IC50 (LNCaP [4]) [µM] | Activity (LNCaP [5]) | Activity (U-251 [6]) | IC50 (U-251 [7]) [µM] | other results |
| --- | --- | --- | --- | --- | --- | --- |
| 12.5 | Cn1cc(NC(=O)c2cc(NC(=O)c3cc(NC(=O)c4nc(NC(=O)[C@H](N)CCNC(=O)c5cc(NC(=O)c6cc(NC(=O)c7cc(NC(=O)c8nccn8C)cn7C)cn6C)cn5C)cn4C)cn3C)cn2C)cc1C(=O)NCCCO/N=C\c1cccc(F)c1 | 0.6 |  |  |  | inhibition (LNCaP [8]): Active; Activity (LNCaP [9]): Active |
| 10.4 | Cn1cc(NC(=O)c2cc(NC(=O)c3cc(NC(=O)c4nc(NC(=O)[C@H](N)CCNC(=O)c5cc(NC(=O)c6cc(NC(=O)c7cc(NC(=O)c8nccn8C)cn7C)cn6C)cn5C)cn4C)cn3C)cn2C)cc1C(=O)NCCCCCCCNC(=O)c1cccc(C(=O)O)c1 | > 30 |  |  |  | Activity (LNCaP [11]): <50% |
| 11.5 | Cn1cc(NC(=O)c2cc(NC(=O)c3cc(NC(=O)c4nc(NC(=O)[C@H](N)CCNC(=O)c5cc(NC(=O)c6cc(NC(=O)c7cc(NC(=O)c8nccn8C)cn7C)cn6C)cn5C)cn4C)cn3C)cn2C)cc1C(=O)NCCCO/N=C\c1cccc(C(=O)O)c1 | 1.7 |  |  |  | inhibition (LNCaP [8]): Active; inhibition (LNCaP [12]): Active; IC50 (LNCaP [13]): 0.3 µM; Activity (LNCaP [9]): Active; Ratio IC50 (LNCaP [14]): 6.1 |
